In assay [1] the target is Human immunodeficiency virus type 1 reverse transcriptase (Human immunodeficiency virus 1) (UniProt Q72547). As to the kind of experiment: Ratio of Ki to Km for HIV1 reverse transcriptase.
Assay [2] deals with RKO. As to the kind of experiment: Induction of thymidylate kinase expression in human RKO cells expressing Tet-On gene after 48 hrs by Western blotting. The format is functional, cell-based. The method, boiled down:
(§1)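 Tet-On TMPK RKO cells were grown with doxycycline at 0, 50 or 3,000 ng/ml to induce TMPK. Expression was assessed by Western blotting with actin as the internal control.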

Assay [3] relates to RKO. Kind of assay: Induction of 3-phosphoglycerate kinase expression in human RKO cells expressing Tet-On gene at 100 ng/ml after 72 hrs by Western blotting relative to control.
Assay [4] deals with RKO. As to the kind of experiment: Induction of thymidylate kinase expression in human RKO cells expressing Tet-On gene after 48 hrs by Western blotting relative to control. It is filed as functional. In outline: as §1

SMILES strings stand for the structures.

On to `C#C[C@@]1(COP(=O)(O)OP(=O)(O)OP(=O)(O)O)C=C[C@H](n2cc(C)c(=O)[nH]c2=O)O1`, for which the Ki/Km in assay [1] stood at 0.15.

Take `Cc1cn([C@H]2C=C[C@@H](COP(=O)(O)OP(=O)(O)OP(=O)(O)O)O2)c(=O)[nH]c1=O`: the Ki/Km in assay [1] turned out to be 1.1.

`C[C@H]1c2cccc(O)c2C(=O)C2=C(O)[C@]3(O)C(=O)C(C(N)=O)=C(O)[C@@H](N(C)C)[C@@H]3[C@@H](O)[C@@H]21.O` [DOXYCYCLINE]: the Activity entry with RKO [2] is “Dose-dependent effect”. The “fold change (FC)” value in the assay on RKO [3] worked out at 3; in the assay with RKO [4], 5.

Source of the values: ChEMBL document CHEMBL1137646, “Intracellular metabolism and persistence of the anti-human immunodeficiency virus activity of 2',3'-didehydro-3'-deoxy-4'-ethynylthymidine, a novel thymidine analog” (Antimicrob Agents Chemother, 2007).
